Reference: ChEMBL document CHEMBL4376856, “Discovery of N-(4-Aminobutyl)-N'-(2-methoxyethyl)guanidine as the First Selective, Nonamino Acid, Catalytic Site Inhibitor of Human Dimethylarginine Dimethylaminohydrolase-1 (hDDAH-1)” (J Med Chem, 2020)

Experiments:
[1] = target: T1, N(G),N(G)-dimethylarginine dimethylaminohydrolase 1 (Homo sapiens, UniProt O94760); test: Inhibition of 6xHis-tagged recombinant human DDAH1 expressed in Escherichia coli BL21 cells using NMMA as substrate measured after 30 mins by colder reagent based microplate reader assay
T1 sequence (O94760 whole entry): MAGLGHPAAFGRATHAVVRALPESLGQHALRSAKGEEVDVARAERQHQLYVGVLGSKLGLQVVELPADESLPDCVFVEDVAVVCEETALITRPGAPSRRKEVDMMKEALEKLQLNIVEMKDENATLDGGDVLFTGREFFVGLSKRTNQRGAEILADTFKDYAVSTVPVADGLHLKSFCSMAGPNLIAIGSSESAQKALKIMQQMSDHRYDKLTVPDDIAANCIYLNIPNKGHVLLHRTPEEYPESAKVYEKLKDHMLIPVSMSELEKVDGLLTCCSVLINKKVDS
Summary of the method: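 Ki against hDDAH-1, given as the mean ± SD of at least two independent experiments.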

Arginase-1 (Bos taurus) = target: T2, Arginase-1 (Bos taurus) (UniProt Q2KJ64); test: Inhibition of bovine liver arginase at 1 mM using L-arginine as substrate measured after 30 mins by colder reagent based microplate reader assay relative to control
T2 sequence (whole entry): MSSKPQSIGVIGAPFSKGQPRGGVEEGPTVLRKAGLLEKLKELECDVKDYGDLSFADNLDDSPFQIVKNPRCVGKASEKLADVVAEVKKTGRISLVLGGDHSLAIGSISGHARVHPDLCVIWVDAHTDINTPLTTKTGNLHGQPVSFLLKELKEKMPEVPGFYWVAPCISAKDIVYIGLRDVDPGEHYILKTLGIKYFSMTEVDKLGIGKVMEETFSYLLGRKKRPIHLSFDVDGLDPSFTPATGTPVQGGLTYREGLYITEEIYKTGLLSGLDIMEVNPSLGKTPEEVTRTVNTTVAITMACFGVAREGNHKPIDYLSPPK
Summary of the method: (§1)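 Each enzyme (arginase, nNOS, eNOS, iNOS) tested with inhibitor at 1 mM; percent inhibition given as the mean ± SD of at least three independent experiments.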

[2] = target: Nitric oxide synthase 1 (Homo sapiens) (UniProt P29475); test: Inhibition of neuronal NOS (unknown origin) assessed as formation of methemoglobin from oxyhemoglobin at 1 mM using L-arginine as substrate in presence of oxyhemoglobin and NADPH by UV-vis spectrophotometry relative to control; summary of the method: as §1
Nitric oxide synthase 1 (Homo sapiens), sequence (P29475 whole entry): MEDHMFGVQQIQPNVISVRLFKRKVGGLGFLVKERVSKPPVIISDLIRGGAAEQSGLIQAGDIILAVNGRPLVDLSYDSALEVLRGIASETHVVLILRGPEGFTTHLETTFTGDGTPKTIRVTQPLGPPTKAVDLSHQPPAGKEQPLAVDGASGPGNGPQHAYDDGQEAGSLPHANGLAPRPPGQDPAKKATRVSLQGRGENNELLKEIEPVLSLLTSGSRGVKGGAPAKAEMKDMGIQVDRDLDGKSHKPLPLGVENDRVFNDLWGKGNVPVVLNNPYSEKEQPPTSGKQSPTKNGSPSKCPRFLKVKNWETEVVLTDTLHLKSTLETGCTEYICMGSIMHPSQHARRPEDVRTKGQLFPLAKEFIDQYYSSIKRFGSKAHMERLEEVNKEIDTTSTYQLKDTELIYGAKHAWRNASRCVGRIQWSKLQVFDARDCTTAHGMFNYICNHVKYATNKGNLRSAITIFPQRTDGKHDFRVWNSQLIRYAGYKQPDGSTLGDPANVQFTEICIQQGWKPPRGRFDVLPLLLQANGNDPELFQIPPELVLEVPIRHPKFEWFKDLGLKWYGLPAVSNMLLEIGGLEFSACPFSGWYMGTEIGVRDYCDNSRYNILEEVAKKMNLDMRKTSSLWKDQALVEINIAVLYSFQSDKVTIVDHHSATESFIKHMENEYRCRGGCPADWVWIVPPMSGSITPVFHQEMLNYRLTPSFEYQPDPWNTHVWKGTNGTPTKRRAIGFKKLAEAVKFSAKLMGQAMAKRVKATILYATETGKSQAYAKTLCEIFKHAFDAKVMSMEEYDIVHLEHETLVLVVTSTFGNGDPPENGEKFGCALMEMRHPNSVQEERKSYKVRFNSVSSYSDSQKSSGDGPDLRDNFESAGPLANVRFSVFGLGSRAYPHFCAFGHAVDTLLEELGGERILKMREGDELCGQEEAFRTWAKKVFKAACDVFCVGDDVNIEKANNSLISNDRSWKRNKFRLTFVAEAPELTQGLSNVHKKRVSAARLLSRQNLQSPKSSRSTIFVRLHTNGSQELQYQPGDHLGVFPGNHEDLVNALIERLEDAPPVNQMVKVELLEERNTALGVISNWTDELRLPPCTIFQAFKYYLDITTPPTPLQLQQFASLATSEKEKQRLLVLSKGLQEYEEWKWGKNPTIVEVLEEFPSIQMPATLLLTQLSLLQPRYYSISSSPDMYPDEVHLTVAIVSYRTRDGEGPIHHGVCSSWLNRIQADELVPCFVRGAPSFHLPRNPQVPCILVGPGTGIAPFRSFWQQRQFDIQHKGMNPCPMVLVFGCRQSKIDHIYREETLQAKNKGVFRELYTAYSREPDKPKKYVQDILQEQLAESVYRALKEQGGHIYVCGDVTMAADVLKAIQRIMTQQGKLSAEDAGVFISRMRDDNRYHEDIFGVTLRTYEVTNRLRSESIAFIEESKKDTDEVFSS

[3] = target: T3, Nitric oxide synthase 3 (Homo sapiens) (UniProt P29474); test: Inhibition of endothelial NOS (unknown origin) assessed as formation of methemoglobin from oxyhemoglobin at 1 mM using L-arginine as substrate in presence of oxyhemoglobin and NADPH by UV-vis spectrophotometry relative to control; summary of the method: as §1
T3 sequence (whole entry): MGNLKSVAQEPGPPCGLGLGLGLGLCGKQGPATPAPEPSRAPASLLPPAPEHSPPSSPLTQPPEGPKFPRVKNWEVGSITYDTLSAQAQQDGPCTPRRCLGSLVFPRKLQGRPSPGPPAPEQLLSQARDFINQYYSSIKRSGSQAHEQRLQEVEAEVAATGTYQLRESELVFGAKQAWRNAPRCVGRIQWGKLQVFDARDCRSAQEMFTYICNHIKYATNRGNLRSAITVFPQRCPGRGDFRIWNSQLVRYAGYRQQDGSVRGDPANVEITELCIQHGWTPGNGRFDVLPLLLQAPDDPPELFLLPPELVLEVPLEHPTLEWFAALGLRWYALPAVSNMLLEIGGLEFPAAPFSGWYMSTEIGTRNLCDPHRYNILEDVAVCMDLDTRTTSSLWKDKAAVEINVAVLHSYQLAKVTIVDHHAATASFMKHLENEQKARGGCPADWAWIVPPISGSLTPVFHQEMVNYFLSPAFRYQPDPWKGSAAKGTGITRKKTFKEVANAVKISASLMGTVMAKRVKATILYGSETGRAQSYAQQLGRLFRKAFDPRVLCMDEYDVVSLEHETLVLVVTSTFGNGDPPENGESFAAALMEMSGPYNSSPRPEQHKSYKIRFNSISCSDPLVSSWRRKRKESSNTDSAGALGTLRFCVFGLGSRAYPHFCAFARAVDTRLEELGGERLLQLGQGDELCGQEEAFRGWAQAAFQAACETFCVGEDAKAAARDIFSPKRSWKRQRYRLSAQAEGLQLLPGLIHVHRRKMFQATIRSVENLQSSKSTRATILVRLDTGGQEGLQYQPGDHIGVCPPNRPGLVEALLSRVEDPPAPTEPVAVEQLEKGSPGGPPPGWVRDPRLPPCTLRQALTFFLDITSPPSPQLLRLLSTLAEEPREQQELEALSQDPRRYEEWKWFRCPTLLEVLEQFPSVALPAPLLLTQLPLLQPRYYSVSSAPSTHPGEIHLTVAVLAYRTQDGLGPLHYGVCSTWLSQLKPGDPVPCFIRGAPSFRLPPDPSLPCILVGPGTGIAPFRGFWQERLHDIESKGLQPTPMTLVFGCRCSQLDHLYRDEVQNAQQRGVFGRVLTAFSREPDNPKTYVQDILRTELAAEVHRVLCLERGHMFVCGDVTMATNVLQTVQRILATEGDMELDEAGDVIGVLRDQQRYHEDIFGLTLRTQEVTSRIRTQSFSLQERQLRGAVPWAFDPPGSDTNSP

[4] = target: Nitric oxide synthase, inducible (Homo sapiens) (UniProt P35228); test: Inhibition of iNOS (unknown origin) assessed as formation of methemoglobin from oxyhemoglobin at 1 mM using L-arginine as substrate in presence of oxyhemoglobin and NADPH by UV-vis spectrophotometry relative to control; summary of the method: as §1
Nitric oxide synthase, inducible (Homo sapiens), sequence (P35228 whole entry): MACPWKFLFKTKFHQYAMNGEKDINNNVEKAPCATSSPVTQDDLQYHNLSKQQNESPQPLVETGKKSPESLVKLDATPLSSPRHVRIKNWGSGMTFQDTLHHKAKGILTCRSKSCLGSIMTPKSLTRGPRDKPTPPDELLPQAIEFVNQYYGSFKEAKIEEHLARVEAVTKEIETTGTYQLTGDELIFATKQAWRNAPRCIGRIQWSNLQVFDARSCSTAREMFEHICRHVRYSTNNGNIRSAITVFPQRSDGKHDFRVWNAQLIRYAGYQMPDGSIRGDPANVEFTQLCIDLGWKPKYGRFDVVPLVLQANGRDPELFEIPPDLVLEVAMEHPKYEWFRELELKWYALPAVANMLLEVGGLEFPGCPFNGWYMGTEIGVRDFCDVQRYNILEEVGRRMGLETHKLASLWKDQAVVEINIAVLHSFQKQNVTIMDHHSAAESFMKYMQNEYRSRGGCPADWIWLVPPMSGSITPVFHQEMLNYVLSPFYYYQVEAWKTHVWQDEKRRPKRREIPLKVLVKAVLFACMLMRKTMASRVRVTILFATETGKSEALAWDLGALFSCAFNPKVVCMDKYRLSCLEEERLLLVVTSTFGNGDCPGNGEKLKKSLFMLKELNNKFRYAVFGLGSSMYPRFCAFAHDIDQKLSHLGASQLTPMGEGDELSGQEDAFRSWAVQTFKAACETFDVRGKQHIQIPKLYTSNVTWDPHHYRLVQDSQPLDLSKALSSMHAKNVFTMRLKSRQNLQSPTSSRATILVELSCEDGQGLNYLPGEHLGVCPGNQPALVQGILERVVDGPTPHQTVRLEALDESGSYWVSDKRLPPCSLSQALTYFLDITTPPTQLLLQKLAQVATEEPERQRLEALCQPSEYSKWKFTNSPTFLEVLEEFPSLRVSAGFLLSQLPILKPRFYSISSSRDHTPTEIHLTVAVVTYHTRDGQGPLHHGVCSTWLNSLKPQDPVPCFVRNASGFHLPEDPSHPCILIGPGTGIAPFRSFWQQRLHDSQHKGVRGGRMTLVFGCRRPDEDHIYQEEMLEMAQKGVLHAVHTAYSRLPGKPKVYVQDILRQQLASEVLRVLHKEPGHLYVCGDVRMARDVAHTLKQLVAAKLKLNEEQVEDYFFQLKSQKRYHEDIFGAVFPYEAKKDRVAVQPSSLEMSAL

HEK-293T [5] = test: Cytotoxicity against human HEK293T cells assessed as effect on cell number at 0.1 to 1000 uM incubated for overnight by DAPI staining based analysis
HEK-293T [6] = test: Cytotoxicity against human HEK293T cells assessed as effect on cell viability by measuring ATP content at 0.1 to 1000 uM incubated for overnight by CellTiter-Glo luminescent analysis; format: cell-based
[7] = target: T1, N(G),N(G)-dimethylarginine dimethylaminohydrolase 1; test: Inhibition of 6xHis-tagged recombinant human DDAH1 expressed in Escherichia coli BL21 cells at 1 mM using NMMA as substrate measured after 30 mins by colder reagent based microplate reader assay
[8] = Prodrug conversion in porcine liver mitochondrial membrane vesicles assessed as N-(4-Aminobutyl)-N'-(2-methoxyethyl)guanidine formation at 3 mM and pH 6 preincubated for 3 mins followed by NADH addition measured after 20 mins under aerobic conditions by RP-HPLC analysis; format: ADME, cell membranes, Sus scrofa, Mitochondrial membrane vesicle; conditions: pig, pH 6, 20 min, 3000 µM
Summary of the method: (§2)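 Prodrug incubated with porcine liver subcellular fractions (homogenate, mitochondria, outer mitochondrial membrane vesicles). The formed guanidine was quantified by HPLC after precolumn o-phthalaldehyde derivatization. Data are means ± SD of biological triplicates.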

[9] = target: T4, Mitochondrial amidoxime reducing component 2 (Homo sapiens, UniProt Q969Z3); test: Substrate activity at human recombinant mARC2 expressed in Escherichia coli assessed as enzyme-mediated N-(4-Aminobutyl)-N'-(2-methoxyethyl)guanidine formation at 3 mM and pH 6 preincubated for 3 mins followed by NADH addition measured after 20 mins under aerobic conditions by RP-HPLC analysis; format: ADME; conditions: pH 6, 20 min, 3000 µM
T4 sequence (Q969Z3 whole entry): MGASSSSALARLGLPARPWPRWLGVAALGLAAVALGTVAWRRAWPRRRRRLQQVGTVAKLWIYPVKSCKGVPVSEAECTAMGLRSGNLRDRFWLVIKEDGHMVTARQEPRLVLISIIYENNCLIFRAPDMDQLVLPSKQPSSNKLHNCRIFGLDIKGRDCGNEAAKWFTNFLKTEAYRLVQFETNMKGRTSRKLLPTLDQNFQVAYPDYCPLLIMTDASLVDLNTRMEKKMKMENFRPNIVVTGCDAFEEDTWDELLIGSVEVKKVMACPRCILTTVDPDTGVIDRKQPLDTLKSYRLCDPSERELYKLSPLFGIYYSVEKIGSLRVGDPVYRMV
Summary of the method: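 Incubation used the reconstituted, heterologously expressed human mARC-2 N-reductive system. The guanidine product was measured by HPLC after precolumn derivatization with o-phthalaldehyde.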

[10] = Prodrug conversion in porcine liver homogenate assessed as formation of N-(4-Aminobutyl)-N'-(2-methoxyethyl)guanidine formation at 3 mM and pH 6 preincubated for 3 mins followed by NADH addition measured after 20 mins under aerobic conditions by RP-HPLC analysis; format: ADME, tissue-based, Sus scrofa; conditions: pig, tissue homogenate, pH 6, 20 min, 3000 µM; summary of the method: as §2
[11] = Chemical stability of compound at 250 uM in phosphate buffer at pH 2 to 9 and 37 degree C after 24 hrs by RP-HPLC analysis; format: physicochemical; conditions: pH 2, 24 h
[12] = Prodrug conversion in porcine liver mitochondria assessed as N-(4-Aminobutyl)-N'-(2-methoxyethyl)guanidine formation at 3 mM and pH 6 preincubated for 3 mins followed by NADH addition measured after 20 mins under aerobic conditions by RP-HPLC analysis; format: ADME, Sus scrofa; conditions: pig, pH 6, 20 min, 3000 µM; summary of the method: as §2

Ki [1]	inhibition (Arginase-1 (Bos taurus))	inhibition [2]	inhibition [3]	inhibition [4]	Structure (SMILES)	other results
2810 µM	15%	0%	0%	21%	CCCCCNC(=N)NCCOC	
73 µM	22%	93%	89%	75%	COCC(=N)NCCC[C@H](N)C(=O)O	
983 µM	21%	78%	44%	42%	COCC(=N)NCCCCN	
1 µM					COCCNC(=N)NCCC[C@H](N)C(=O)NS(C)(=O)=O	
	11%	0%	13%	0%	COCCNC(=N)NCCCCN	Activity (HEK-293T [5]): Non-Toxic; Activity (HEK-293T [6]): Non-Toxic
1450 µM	22%	19%	28%	16%	COCCC(=N)NCCCCN	
768 µM	6%	99%	56%	100%	C=CCC(=N)NCCCCN	
59 µM	0%	5%	35%	23%	C=CCCNC(=N)NCCCCN	
	14%	7%	36%	15%	COCCCC(=N)NCCCCN	inhibition [7]: < 20%
	< 20%	< 20%	< 20%	< 20%	COCCCC(=N)NCC[C@H](N)C(=O)O	inhibition [7]: < 20%
1.3 µM					N=C(CCl)NCCC[C@H](N)C(=O)O	
9 µM	43%	65%	54%	50%	COCCC(=N)NCCC[C@H](N)C(=O)O	
	29%			0%	COCCNC(=N)NCCC[C@H](N)C(=O)O	
2760 µM	20%	0%	19%	4%	COCCNC(=N)NCCC(C)C	
489 µM	35%	5%	13%	2%	COCCNC(=N)NCCCCC(=O)O	
	76%				C=CCC(=N)NCCC[C@H](N)C(=O)O	
156 µM	20%	35%	29%	26%	COCCCC(=N)NCCC[C@H](N)C(=O)O	
					COCCN/C(=N/O)NCCCCN	Drug metabolism [8]: Metabolite_Detected; Activity [9]: Active; Drug metabolism [10]: Metabolite_Detected; Stability [11]: Stable; Drug metabolism [12]: Metabolite_Detected; Activity (HEK-293T [5]): Non-Toxic; Activity (HEK-293T [6]): Non-Toxic
	70%				C=CCCNC(=N)NCCC[C@H](N)C(=O)O	
